In series [1] the test system is HCT-116. As to the kind of experiment: Induction of apoptosis in human HCT116 cells assessed as caspase-3 activation after 24 hrs by Western blotting analysis. Format: functional, cell-based. Put shortly:
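HCT116 cells treated with indicated concentrations for 24 h; lysates probed by Western blot for caspase 3 and PARP cleavage.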

In series [2] the test system is HCT-116. The series can be described thus: Induction of apoptosis in human HCT116 cells assessed as caspase-3 activation at 3 uM after 24 hrs by Western blotting analysis in presence of Z-VAD-FMK. Format: functional, cell-based. In a few lines:
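HCT116 cells treated 24 h with 3 μM compound with or without 20 μM z-VAD-fmk pan-caspase inhibitor; caspase 3 and PARP assessed by Western blot.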

The target of the next series is Histone deacetylase 5 (Homo sapiens, UniProt Q9UQL6). The series can be described thus: Inhibition of HDAC5 (unknown origin) by fluorescence assay.
The target of the next series is T1, Histone deacetylase 7 (Homo sapiens, UniProt Q8WUI4).
T1 sequence (Q8WUI4 whole entry): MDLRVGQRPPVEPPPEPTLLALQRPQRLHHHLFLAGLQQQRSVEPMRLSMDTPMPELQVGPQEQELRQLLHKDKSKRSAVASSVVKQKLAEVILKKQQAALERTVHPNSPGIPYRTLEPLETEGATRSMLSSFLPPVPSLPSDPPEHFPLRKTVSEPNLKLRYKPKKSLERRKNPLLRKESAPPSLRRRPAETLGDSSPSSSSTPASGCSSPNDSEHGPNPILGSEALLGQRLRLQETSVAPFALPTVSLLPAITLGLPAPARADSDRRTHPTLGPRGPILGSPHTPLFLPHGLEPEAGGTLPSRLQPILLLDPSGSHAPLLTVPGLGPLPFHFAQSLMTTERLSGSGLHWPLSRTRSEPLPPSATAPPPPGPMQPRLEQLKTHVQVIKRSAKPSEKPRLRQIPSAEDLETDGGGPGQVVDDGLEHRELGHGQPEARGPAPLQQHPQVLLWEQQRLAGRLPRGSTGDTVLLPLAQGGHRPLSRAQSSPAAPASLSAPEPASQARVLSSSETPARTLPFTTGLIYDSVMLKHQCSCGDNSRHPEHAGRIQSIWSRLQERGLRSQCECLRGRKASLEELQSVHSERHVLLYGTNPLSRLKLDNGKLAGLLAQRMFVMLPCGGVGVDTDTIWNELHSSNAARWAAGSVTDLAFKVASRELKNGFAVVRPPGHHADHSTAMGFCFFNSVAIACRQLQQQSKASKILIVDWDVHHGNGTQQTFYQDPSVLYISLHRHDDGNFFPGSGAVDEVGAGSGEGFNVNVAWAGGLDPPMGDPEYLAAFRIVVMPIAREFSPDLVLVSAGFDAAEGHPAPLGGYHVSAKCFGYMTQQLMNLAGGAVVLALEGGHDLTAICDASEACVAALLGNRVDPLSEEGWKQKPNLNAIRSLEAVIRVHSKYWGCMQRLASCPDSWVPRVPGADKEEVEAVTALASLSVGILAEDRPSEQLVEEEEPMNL
The series can be described thus: Inhibition of HDAC7 (unknown origin) by fluorescence assay. In a few lines:
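Run by a contract testing lab. Compounds were dissolved in DMSO and tested in 10-dose IC50 mode, using 3-fold serial dilution starting at 10 μM. IC50 was taken from the dose series.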

Series [3] in a line: Volume of distribution at steady state in ICR mouse at 2 mg/kg, iv by LC-MS/MS analysis. Format: ADME, organism-based. Further details: dose 2 mg/kg, route intravenous. As to conditions: in vivo, read-out: Vdss.
In the next series the test system is A549. The series can be described thus: Cytotoxicity against human A549 cells by MTT assay. Format: functional, cell-based.

Calls of active or inactive are those of the source. The calls are words filed in the database; no cut-off is given here.

Histone deacetylase 5, sequence (Q9UQL6 whole entry): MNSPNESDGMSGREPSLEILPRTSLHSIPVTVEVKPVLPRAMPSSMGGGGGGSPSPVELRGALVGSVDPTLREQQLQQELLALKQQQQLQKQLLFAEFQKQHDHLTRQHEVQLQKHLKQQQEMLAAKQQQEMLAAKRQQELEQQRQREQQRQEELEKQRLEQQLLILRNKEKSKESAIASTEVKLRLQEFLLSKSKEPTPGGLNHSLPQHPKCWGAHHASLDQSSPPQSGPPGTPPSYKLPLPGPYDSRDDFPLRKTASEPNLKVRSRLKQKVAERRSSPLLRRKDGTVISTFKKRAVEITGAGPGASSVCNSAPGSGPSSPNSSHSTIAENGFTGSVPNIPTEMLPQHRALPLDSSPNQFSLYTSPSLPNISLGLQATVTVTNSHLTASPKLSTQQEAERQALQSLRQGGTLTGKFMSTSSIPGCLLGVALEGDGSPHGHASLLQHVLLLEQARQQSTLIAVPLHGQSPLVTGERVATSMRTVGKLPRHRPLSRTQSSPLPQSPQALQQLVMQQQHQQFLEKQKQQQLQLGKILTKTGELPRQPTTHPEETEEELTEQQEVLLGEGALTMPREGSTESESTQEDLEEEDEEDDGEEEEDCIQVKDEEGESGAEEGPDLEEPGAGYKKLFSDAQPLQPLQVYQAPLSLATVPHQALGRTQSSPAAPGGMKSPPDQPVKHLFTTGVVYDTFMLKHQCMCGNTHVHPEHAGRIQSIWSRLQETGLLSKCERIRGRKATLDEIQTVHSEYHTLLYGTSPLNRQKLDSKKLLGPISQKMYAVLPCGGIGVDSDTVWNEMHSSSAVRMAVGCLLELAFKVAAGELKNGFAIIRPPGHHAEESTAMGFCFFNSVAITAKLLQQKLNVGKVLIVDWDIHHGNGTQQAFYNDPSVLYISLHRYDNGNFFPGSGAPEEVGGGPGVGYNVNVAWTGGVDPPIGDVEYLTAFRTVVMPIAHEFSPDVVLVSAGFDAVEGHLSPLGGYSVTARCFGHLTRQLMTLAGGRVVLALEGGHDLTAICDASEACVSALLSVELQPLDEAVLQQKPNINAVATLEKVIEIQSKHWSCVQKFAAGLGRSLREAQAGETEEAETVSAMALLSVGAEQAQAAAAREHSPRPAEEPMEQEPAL

For the molecule `O=C(/C=C/c1cccc(S(=O)(=O)n2ccc3cccnc32)c1)NO`, in the series with HCT-116 [1], the Activity entry was “Dose-dependent effect”. The outcome with HCT-116 [2] was inactive. Moreover, the IC50 stood at 8.73 µM against Histone deacetylase 5, 4.11 µM at Histone deacetylase 7 and 1.33 µM in the series on A549. For the same molecule, the Vd in series [3] was 9.8 L/kg.

The values above are taken from ChEMBL document CHEMBL3259569 (J Med Chem, 2014).
